Results as given in ChEMBL document CHEMBL4311965, “Antimicrobial activity of amphipathic α,α-disubstituted β-amino amide derivatives against ESBL - CARBA producing multi-resistant bacteria; effect of halogenation, lipophilicity and cationic character” (Eur J Med Chem, 2019).
Values after ≈ are worked out from the molar mass of the structure shown.

Experiments:
Acinetobacter baumannii [1] = assay: Antibacterial activity against multidrug-resistant Acinetobacter baumannii K63-58 producing oxcillinase-23 cultured in MHB medium assessed as reduction in bacterial growth incubated for 24 hrs by microdilution susceptibility test; type: functional; details: K63-58, 24 h
Method in brief: (§1)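 Broth microdilution per CLSI M07-A9 (modified). Working solutions made from concentrated DMSO stocks kept at r.t., diluted in double-distilled water, final DMSO <1%. Inoculum 1–1.2 x 10⁶ cells/mL in Mueller-Hinton broth, mixed 1:1 with compound. 37 °C, 24 h, four parallels. Read as OD₆₀₀. Where precipitation left residual OD, the point of major OD decrease was taken as the inhibitory concentration.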

Escherichia coli [2] = assay: Antibacterial activity against multidrug-resistant Escherichia coli 50739822 producing New Delhi metallo-beta-lactamase-1 cultured in MHB medium assessed as reduction in bacterial growth incubated for 24 hrs by microdilution susceptibility test; type: functional; details: Escherichia coli, 50739822, 24 h; method in brief: as §1
Erythrocyte = assay: Hemolytic activity against human RBC incubated for 1 hr; type: cell-based
Method in brief: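 Heparinized human blood washed three times in warm PBS and set to 10% hct. Erythrocytes at 1% v/v final, with compound in PBS (DMSO <1%), shaken 1 h at 37 °C and then centrifuged. Supernatant absorbance read at 405 and 545 nm after PBS background subtraction. Haemolysis taken relative to 1% Triton X-100. Three independent replicates, EC50 averaged.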

Pseudomonas aeruginosa [3] = assay: Antibacterial activity against multidrug-resistant Pseudomonas aeruginosa 50692172 producing New Delhi metallo-beta-lactamase-1 cultured in MHB medium assessed as reduction in bacterial growth incubated for 24 hrs by microdilution susceptibility test; type: functional; details: Pseudomonas aeruginosa, 50692172, 24 h; method in brief: as §1
Enterococcus faecium [4] = assay: Antibacterial activity against multidrug-resistant Enterococcus faecium 50673722 cultured in BHIB medium assessed as reduction in bacterial growth incubated for 24 hrs by microdilution susceptibility test; type: functional; details: Enterococcus faecium, 50673722, 24 h
Method in brief: (§2)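 Enterococci grown in Brain Heart Infusion broth, otherwise broth microdilution per CLSI M07-A9 (modified). Concentrated DMSO stocks kept at r.t. and diluted in double-distilled water, final DMSO <1%. Inoculum 1–1.2 x 10⁶ cells/mL mixed 1:1 with compound. 37 °C, 24 h, four parallels. OD₆₀₀ read-out, lowest concentration with no growth.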

Enterococcus faecium [5] = assay: Antibacterial activity against multidrug-resistant Enterococcus faecium 50901530 cultured in BHIB medium assessed as reduction in bacterial growth incubated for 24 hrs by microdilution susceptibility test; type: functional; details: Enterococcus faecium, 50901530, 24 h; method in brief: as §2
Escherichia coli [6] = assay: Antibacterial activity against Escherichia coli ATCC 25922 cultured in MHB medium assessed as no bacterial growth incubated at 37 degC for 24 hrs by microdilution susceptibility test; type: functional; details: ATCC 25922, 24 h
Method in brief: (§3)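 Broth microdilution per CLSI M07-A9 with modifications. Inoculum about 2.5–3 x 10⁴ cells/mL in Mueller-Hinton broth, mixed 1:1 with test derivative. DMSO stocks diluted in double-distilled water, final DMSO <1%. Incubation 24 h at 37 °C (20 °C for C. glutamicum). Growth and sterility controls included; oxytetracycline reference.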

Escherichia coli [7] = assay: Antibacterial activity against multidrug-resistant Escherichia coli 50639799 producing Verona integron encoded metallo beta-lactamse-29 cultured in MHB medium assessed as reduction in bacterial growth incubated for 24 hrs by microdilution susceptibility test; type: functional; details: Escherichia coli, 50639799, 24 h; method in brief: as §1
Staphylococcus aureus [8] = assay: Antibacterial activity against multidrug-resistant Staphylococcus aureus IHT 99040 cultured in MHB medium assessed as reduction in bacterial growth incubated for 24 hrs by microdilution susceptibility test; type: functional; details: IHT 99040, 24 h; method in brief: as §1
[9] = test system: Corynebacterium glutamicum; assay: Antibacterial activity against Corynebacterium glutamicum ATCC 13032 cultured in MHB medium assessed as no bacterial growth incubated at 20 degC for 24 hrs by microdilution susceptibility test; type: functional; details: ATCC 13032, 24 h; method in brief: as §3
Staphylococcus aureus [10] = assay: Antibacterial activity against multidrug-resistant Staphylococcus aureus NCTC 10442 cultured in MHB medium assessed as reduction in bacterial growth incubated for 24 hrs by microdilution susceptibility test; type: functional; details: NCTC 10442, 24 h; method in brief: as §1
[11] = Selectivity index, ratio of EC50 for hemolytic activity against human RBC to MIC for antibacterial activity against Escherichia coli ATCC 25922; type: toxicity; details: human red blood cells (RBC)
Method in brief: (§4)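 Selectivity index is the RBC haemolysis EC50 divided by the MIC against the E. coli or S. aureus reference strain.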

Acinetobacter baumannii [12] = assay: Antibacterial activity against multidrug-resistant Acinetobacter baumannii K55-13 producing oxcillinase-24 cultured in MHB medium assessed as reduction in bacterial growth incubated for 24 hrs by microdilution susceptibility test; type: functional; details: K55-13, 24 h; method in brief: as §1
Klebsiella pneumoniae = assay: Antibacterial activity against multidrug-resistant Klebsiella pneumoniae 50625602 producing oxcillinase-245 cultured in MHB medium assessed as reduction in bacterial growth incubated for 24 hrs by microdilution susceptibility test; type: functional; details: Klebsiella pneumoniae, 50625602, 24 h; method in brief: as §1
Pseudomonas aeruginosa [13] = assay: Antibacterial activity against multidrug-resistant Pseudomonas aeruginosa K44-24 producing imipenem-type carbapenemase-14 cultured in MHB medium assessed as reduction in bacterial growth incubated for 24 hrs by microdilution susceptibility test; type: functional; details: K44-24, 24 h; method in brief: as §1
Escherichia coli [14] = assay: Antibacterial activity against multidrug-resistant Escherichia coli 50579417 producing oxcillinase-48 cultured in MHB medium assessed as reduction in bacterial growth incubated for 24 hrs by microdilution susceptibility test; type: functional; details: Escherichia coli, 50579417, 24 h; method in brief: as §1
Pseudomonas aeruginosa [15] = assay: Antibacterial activity against Pseudomonas aeruginosa PA01 DSM 19880 (ATCC 15692) cultured in MHB medium assessed as no bacterial growth incubated at 37 degC for 24 hrs by microdilution susceptibility test; type: functional; details: PAO1 DSM 19880 (ATCC 15692); method in brief: as §3
[16] = Selectivity index, ratio of EC50 for hemolytic activity against human RBC to MIC for antibacterial activity against Staphylococcus aureus ATCC 9144; type: toxicity; details: human red blood cells (RBC); method in brief: as §4
Acinetobacter baumannii [17] = assay: Antibacterial activity against multidrug-resistant Acinetobacter baumannii K12-21 producing oxcillinase-58 cultured in MHB medium assessed as reduction in bacterial growth incubated for 24 hrs by microdilution susceptibility test; type: functional; details: K12-21, 24 h; method in brief: as §1
Pseudomonas aeruginosa [18] = assay: Antibacterial activity against multidrug-resistant Pseudomonas aeruginosa K34-73 producing Verona integron encoded metallo beta-lactamse-4 cultured in MHB medium assessed as reduction in bacterial growth incubated for 24 hrs by microdilution susceptibility test; type: functional; details: K34-73, 24 h; method in brief: as §1
Pseudomonas aeruginosa [19] = assay: Antibacterial activity against multidrug-resistant Pseudomonas aeruginosa K34-7 producing Verona integron encoded metallo beta-lactamse-2 cultured in MHB medium assessed as reduction in bacterial growth incubated for 24 hrs by microdilution susceptibility test; type: functional; details: K34-7, 24 h; method in brief: as §1
Enterococcus faecium [20] = assay: Antibacterial activity against multidrug-resistant Enterococcus faecium 50758899 cultured in BHIB medium assessed as reduction in bacterial growth incubated for 24 hrs by microdilution susceptibility test; type: functional; details: Enterococcus faecium, 50758899, 24 h; method in brief: as §2
Enterococcus faecium [21] = assay: Antibacterial activity against multidrug-resistant Enterococcus faecium K36-18 cultured in BHIB medium assessed as reduction in bacterial growth incubated for 24 hrs by microdilution susceptibility test; type: functional; details: K36-18, 24 h; method in brief: as §2
Enterococcus faecium [22] = assay: Antibacterial activity against multidrug-resistant Enterococcus faecium TUH50-22 cultured in BHIB medium assessed as reduction in bacterial growth incubated for 24 hrs by microdilution susceptibility test; type: functional; details: TUH50-22, 24 h; method in brief: as §2

Row | SMILES | MIC (Acinetobacter baumannii [1]) [µg/mL] | MIC (Escherichia coli [2]) [µg/mL] | EC50 (Erythrocyte) [µg/mL] | MIC (Pseudomonas aeruginosa [3]) [µg/mL] | MIC (Enterococcus faecium [4]) [µg/mL] | MIC (Enterococcus faecium [5]) [µg/mL] | MIC (Escherichia coli [6]) [µg/mL] | MIC (Escherichia coli [7]) [µg/mL] | MIC (Staphylococcus aureus [8]) [µg/mL] | MIC [9] [µg/mL] | MIC (Staphylococcus aureus [10]) [µg/mL] | selectivity ratio [11] | MIC (Acinetobacter baumannii [12]) [µg/mL] | MIC (Klebsiella pneumoniae) [µg/mL] | MIC (Pseudomonas aeruginosa [13]) [µg/mL] | MIC (Escherichia coli [14]) [µg/mL] | MIC (Pseudomonas aeruginosa [15]) [µg/mL] | selectivity ratio [16] | MIC (Acinetobacter baumannii [17]) [µg/mL] | MIC (Pseudomonas aeruginosa [18]) [µg/mL] | also measured
1 | NCCNCC(CN)(Cc1cc(Br)cc(Br)c1)Cc1cc(Br)cc(Br)c1 | 8 (≈ 13 µM) | 8 (≈ 13 µM) | 24 (≈ 39.1 µM) | 32 (≈ 52.2 µM) | 4 (≈ 6.52 µM) | 4 (≈ 6.52 µM) | 4 (≈ 6.52 µM) | 8 (≈ 13 µM) | 8 (≈ 13 µM) | 1 (≈ 1.63 µM) | 4 (≈ 6.52 µM) | 6 | 8 (≈ 13 µM) | 16 (≈ 26.1 µM) | 16 (≈ 26.1 µM) | 16 (≈ 26.1 µM) | 4 (≈ 6.52 µM) | 12 | 16 (≈ 26.1 µM) | 16 (≈ 26.1 µM) | MIC (Pseudomonas aeruginosa [19]): 16 µg/mL (≈ 26.1 µM); MIC (Enterococcus faecium [20]): 4 µg/mL (≈ 6.52 µM); MIC (Enterococcus faecium [21]): 8 µg/mL (≈ 13 µM); MIC (Enterococcus faecium [22]): 4 µg/mL (≈ 6.52 µM)
2 | N=C(N)NCCNC(=O)C(CNC(=N)N)(Cc1cc(C(F)(F)F)cc(C(F)(F)F)c1)Cc1cc(C(F)(F)F)cc(C(F)(F)F)c1 | > 32 | 32 (≈ 47.9 µM) | 201 (≈ 301 µM) | 32 (≈ 47.9 µM) | 8 (≈ 12 µM) | 4 (≈ 5.99 µM) | 4 (≈ 5.99 µM) | 16 (≈ 24 µM) | 8 (≈ 12 µM) | 0.5 (≈ 0.749 µM) | 8 (≈ 12 µM) | 50 | > 32 | > 32 | 32 (≈ 47.9 µM) | 32 (≈ 47.9 µM) | 4 (≈ 5.99 µM) | 101 | > 32 | 16 (≈ 24 µM) | MIC (Pseudomonas aeruginosa [19]): 32 µg/mL (≈ 47.9 µM); MIC (Enterococcus faecium [20]): 8 µg/mL (≈ 12 µM); MIC (Enterococcus faecium [21]): 8 µg/mL (≈ 12 µM); MIC (Enterococcus faecium [22]): 4 µg/mL (≈ 5.99 µM)
3 | NCCNCC(CN)(Cc1cc(C(F)(F)F)cc(C(F)(F)F)c1)Cc1cc(C(F)(F)F)cc(C(F)(F)F)c1 | 8 (≈ 14 µM) | 8 (≈ 14 µM) | 23 (≈ 40.4 µM) | 16 (≈ 28.1 µM) | 4 (≈ 7.02 µM) | 8 (≈ 14 µM) | 4 (≈ 7.02 µM) | 8 (≈ 14 µM) | 8 (≈ 14 µM) | 1 (≈ 1.76 µM) | 8 (≈ 14 µM) | 6 | 8 (≈ 14 µM) | 8 (≈ 14 µM) | 32 (≈ 56.2 µM) | 8 (≈ 14 µM) | 4 (≈ 7.02 µM) | 6 | 8 (≈ 14 µM) | 32 (≈ 56.2 µM) | MIC (Pseudomonas aeruginosa [19]): 32 µg/mL (≈ 56.2 µM); MIC (Enterococcus faecium [20]): 8 µg/mL (≈ 14 µM); MIC (Enterococcus faecium [21]): 8 µg/mL (≈ 14 µM); MIC (Enterococcus faecium [22]): 4 µg/mL (≈ 7.02 µM)
